From ChEMBL document CHEMBL1143062, “Identification of natural-product-derived inhibitors of 5-lipoxygenase activity by ligand-based virtual screening” (J Med Chem, 2007)

Legend:
[1] = molecular target: T1, Polyunsaturated fatty acid 5-lipoxygenase (Homo sapiens) (UniProt P09917); experiment: Inhibition of partially purified human 5-LO expressed in Escherichia coli assessed as remaining 5-LO activity at 10 uM; values are per cent of control
T1 sequence (whole entry): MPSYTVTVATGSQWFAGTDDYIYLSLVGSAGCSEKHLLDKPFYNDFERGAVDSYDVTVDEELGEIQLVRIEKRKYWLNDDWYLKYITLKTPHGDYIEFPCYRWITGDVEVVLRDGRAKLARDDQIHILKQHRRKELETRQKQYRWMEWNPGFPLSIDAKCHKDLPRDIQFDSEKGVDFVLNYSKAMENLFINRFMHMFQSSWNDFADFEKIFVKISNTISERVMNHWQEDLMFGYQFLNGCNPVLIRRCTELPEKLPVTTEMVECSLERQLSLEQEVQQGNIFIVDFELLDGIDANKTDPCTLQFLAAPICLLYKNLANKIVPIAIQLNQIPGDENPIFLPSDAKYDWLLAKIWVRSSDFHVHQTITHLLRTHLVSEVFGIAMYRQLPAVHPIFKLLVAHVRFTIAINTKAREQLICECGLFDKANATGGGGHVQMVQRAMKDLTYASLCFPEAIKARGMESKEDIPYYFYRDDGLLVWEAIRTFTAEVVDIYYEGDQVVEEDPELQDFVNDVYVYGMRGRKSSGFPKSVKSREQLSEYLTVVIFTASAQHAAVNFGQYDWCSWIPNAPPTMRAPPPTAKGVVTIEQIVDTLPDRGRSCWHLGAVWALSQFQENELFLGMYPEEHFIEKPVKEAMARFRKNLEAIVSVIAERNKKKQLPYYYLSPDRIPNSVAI

[2] = molecular target: T2, Polyunsaturated fatty acid 5-lipoxygenase (Homo sapiens, UniProt P09917); experiment: Inhibition of 5-LO activity in ionophore A23187 and arachidonic-stimulated human intact PMNL; assay type: functional
T2 sequence (P09917 whole entry): T1 sequence (whole entry)
In short: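 Freshly isolated human PMNL from healthy-donor leukocyte concentrates (dextran sedimentation, Nycoprep, hypotonic erythrocyte lysis), 5 × 10^6 cells/mL in PBS pH 7.4 with 1 mg/mL glucose and 1 mM CaCl2. 5-LO products analysed by HPLC; n ≥ 3, mean ± SEM.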

[3] = molecular target: T2, Polyunsaturated fatty acid 5-lipoxygenase; experiment: Inhibition of partially purified human 5-LO expressed in Escherichia coli
In short: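 Recombinant 5-LO from E. coli MV1190 (pT3-5LO, expressed at 27 °C), partially purified by ammonium sulfate precipitation and ATP-agarose chromatography of the S100 fraction. 0.5 µg protein in PBS pH 7.4 with 1 mM EDTA and 1 mM ATP, compound 5-10 min at 4 °C. Started with 2 mM CaCl2 and 20 µM arachidonic acid, 10 min at 37 °C, methanol stop. HPLC product analysis as remaining activity; n ≥ 3, mean ± SEM.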

[4] = molecular target: T1, Polyunsaturated fatty acid 5-lipoxygenase (Homo sapiens); experiment: Inhibition of partially purified human 5-LO expressed in Escherichia coli assessed as remaining 5-LO activity at 1 uM; values are per cent of control

| SMILES | residual activity [1] [%] | IC50 [2] [µM] | IC50 [3] [µM] | residual activity [4] [%] |
| --- | --- | --- | --- | --- |
| COCCOc1cc(C)c2c(c1C)CC(C(C)C(=O)NC1CCCC1)CC2 (stereo unspecified) | 56 | > 10 | > 10 | 67 |
| COc1ccc(C(=O)Nc2nc3c(s2)CC2(C)CCC4C(C)C(=O)OC4C2C3C)cc1 (stereo unspecified) | 78 | 6 | > 10 | 57 |
| Cc1cc(OCCN(C)C)c(C)c2c1CCC(C(C)C(=O)Nc1nccs1)C2 (stereo unspecified) | 65 | > 10 | 1 | 55 |
| Cc1nnsc1C(=O)Nc1nc2c(s1)CC1(C)CCC3C(C)C(=O)OC3C1C2C (stereo unspecified) | 88 | 10 | > 10 | 87 |
| COc1cc(C)c2c(c1C)CC(C(C)C(=O)NCc1cccs1)CC2 (stereo unspecified) | 64 | 8 | > 10 | 64 |
| COc1ccccc1CC(=O)Nc1nc2c(s1)CC1(C)CCC3C(C)C(=O)OC3C1C2C (stereo unspecified) | 86 | 4 | > 10 | 87 |
| Cc1cc(OCCN(C)C)c(C)c2c1CCC(C(C)C(=O)Nc1ccccn1)C2 (stereo unspecified) | 73 | – | – | 56 |
| CCCOc1cc(C)c2c(c1C)CC(C(C)C(=O)Nc1ccccn1)CC2 (stereo unspecified) | – | 0.9 | 6 | – |
| COc1cc(C)c2c(c1C)CC(C(C)C(=O)Nc1nccs1)CC2 (stereo unspecified) | 56 | – | – | 73 |
| CCCOc1cc(C)c2c(c1C)CC(C(C)C(=O)NCc1cccs1)CC2 (stereo unspecified) | – | 8 | 3 | – |
| CCCOc1cc(C)c2c(c1C)CC(C(C)C(=O)Nc1nccs1)CC2 (stereo unspecified) | 36 | 0.8 | 1 | 50 |
| COc1cc(C)c2c(c1C)CC(C(C)C(=O)Nc1ccccn1)CC2 (stereo unspecified) | 42 | 5 | 0.8 | 54 |
| Cc1cc(OCCN2CCOCC2)c(C)c2c1CCC(C(C)C(=O)Nc1nccs1)C2 (stereo unspecified) | 62 | – | – | 74 |
| COc1cc(C)c2c(c1C)CC(C(C)C(=O)NCc1ccco1)CC2 (stereo unspecified) | 41 | > 10 | 0.9 | 47 |
| CC1C(=O)OC2C1CCC1(C)Cc3sc(NC(=O)C4CCCC4)nc3C(C)C21 (stereo unspecified) | 52 | 8 | 10 | 66 |
| CC1C(=O)OC2C1CCC1(C)Cc3sc(NC(=O)c4ccc5c(c4)OCO5)nc3C(C)C21 (stereo unspecified) | 96 | 2 | > 10 | 67 |
| COc1cc(C(=O)Nc2nc3c(s2)C[C@]2(C)CC[C@@H]4[C@H](OC(=O)[C@H]4C)[C@H]2[C@@H]3C)cc(OC)c1OC | 60 | 0.9 | > 10 | 65 |
| CC1C(=O)OC2C1CCC1(C)Cc3sc(NC(=O)NCc4ccccc4)nc3C(C)C21 (stereo unspecified) | 54 | 3 | > 10 | 78 |
| CCCOc1cc(C)c2c(c1C)CC(C(C)C(=O)Nc1ncc(C)s1)CC2 (stereo unspecified) | – | 1 | 0.8 | – |
| CC1C(=O)OC2C1CCC1(C)Cc3sc(NC(=O)Nc4ccc(F)cc4F)nc3C(C)C21 (stereo unspecified) | 52 | 7 | 0.6 | 46 |
| CSc1cccc(NC(=O)Nc2nc3c(s2)CC2(C)CCC4C(C)C(=O)OC4C2C3C)c1 (stereo unspecified) | 67 | 4 | 1 | 55 |
| COc1cc(C)c2c(c1C)CC(C(C)C(=O)NC(C)(C)C)CC2 (stereo unspecified) | 42 | > 10 | 4 | 55 |
